ChEMBL document CHEMBL4007437, “High-Potency Phenylquinoxalinone Cystic Fibrosis Transmembrane Conductance Regulator (CFTR) Activators” (J Med Chem, 2017)
The source made the active and inactive calls. The calls are words filed in the database; no cut-off is given here.

How the values were obtained:
[1] = target: Cystic fibrosis transmembrane conductance regulator (Homo sapiens, UniProt P13569); assay: Activation of human CFTR expressed in forskolin-stimulated basolateral membrane permeabilized FRT cells assessed as increase in short-circuit current amplitude after 30 mins by voltage clamp method; assay type: cell-based
Summary of the method: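 Short-circuit current in FRT cells expressing human wild-type CFTR grown on porous filters, with a transepithelial chloride gradient and permeabilized basolateral membrane. Low-concentration forskolin added first, then cumulative activator concentrations, finally 10 μM CFTRinh-172. EC50 from concentration–response, mean ± SEM, n = 3.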

[2] = target: Cystic fibrosis transmembrane conductance regulator (Homo sapiens, UniProt P13569, H148Q); assay: Activation of human CFTR expressed in FRT cells co-expressing YFP H148Q mutant assessed as increase in forskolin-stimulated iodide influx measured after 10 mins by fluorescence assay; assay type: cell-based
Cystic fibrosis transmembrane conductance regulator (Homo sapiens, UniProt P13569, H148Q), sequence (P13569 whole entry, looked up, stated change not applied): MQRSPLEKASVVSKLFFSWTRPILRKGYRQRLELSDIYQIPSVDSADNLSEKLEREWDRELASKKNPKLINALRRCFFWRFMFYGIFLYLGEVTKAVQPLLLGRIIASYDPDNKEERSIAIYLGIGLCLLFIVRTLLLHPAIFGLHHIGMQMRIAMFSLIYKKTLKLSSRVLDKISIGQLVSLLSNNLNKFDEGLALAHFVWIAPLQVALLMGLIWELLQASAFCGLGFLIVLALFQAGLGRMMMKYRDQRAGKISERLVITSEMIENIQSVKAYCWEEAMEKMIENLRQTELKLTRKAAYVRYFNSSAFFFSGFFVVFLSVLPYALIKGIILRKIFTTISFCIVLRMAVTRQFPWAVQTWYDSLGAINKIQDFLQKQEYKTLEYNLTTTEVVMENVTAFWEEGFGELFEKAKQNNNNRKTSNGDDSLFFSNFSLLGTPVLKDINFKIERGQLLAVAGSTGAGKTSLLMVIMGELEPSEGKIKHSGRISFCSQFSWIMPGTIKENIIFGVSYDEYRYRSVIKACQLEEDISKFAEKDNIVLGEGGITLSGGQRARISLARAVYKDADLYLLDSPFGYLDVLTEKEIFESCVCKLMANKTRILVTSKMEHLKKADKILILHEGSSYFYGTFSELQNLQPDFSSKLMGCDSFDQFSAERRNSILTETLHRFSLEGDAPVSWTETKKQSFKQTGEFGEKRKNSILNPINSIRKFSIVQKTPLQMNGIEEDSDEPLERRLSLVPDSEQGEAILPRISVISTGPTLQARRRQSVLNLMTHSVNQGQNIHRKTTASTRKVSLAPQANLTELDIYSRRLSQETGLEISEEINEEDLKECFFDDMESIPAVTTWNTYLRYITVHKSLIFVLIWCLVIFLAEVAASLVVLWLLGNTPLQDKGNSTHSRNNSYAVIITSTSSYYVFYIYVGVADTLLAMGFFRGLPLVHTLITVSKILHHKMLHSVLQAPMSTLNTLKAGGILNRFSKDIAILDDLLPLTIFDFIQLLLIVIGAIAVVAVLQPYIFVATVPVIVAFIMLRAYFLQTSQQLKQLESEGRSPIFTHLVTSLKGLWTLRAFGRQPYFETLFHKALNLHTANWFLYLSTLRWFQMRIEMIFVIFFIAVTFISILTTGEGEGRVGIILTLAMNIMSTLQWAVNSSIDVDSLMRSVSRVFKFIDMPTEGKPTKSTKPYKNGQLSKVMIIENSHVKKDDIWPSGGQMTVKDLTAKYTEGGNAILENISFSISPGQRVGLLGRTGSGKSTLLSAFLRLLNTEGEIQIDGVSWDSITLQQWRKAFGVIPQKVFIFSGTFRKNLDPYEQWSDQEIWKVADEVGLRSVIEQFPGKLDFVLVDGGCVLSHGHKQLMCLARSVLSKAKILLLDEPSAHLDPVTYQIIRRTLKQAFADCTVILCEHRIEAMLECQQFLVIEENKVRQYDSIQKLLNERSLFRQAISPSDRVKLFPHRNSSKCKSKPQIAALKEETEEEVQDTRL
Summary of the method: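 FRT cells stably coexpressing human wild-type CFTR and YFP-H148Q, near-confluent; washed with PBS, then 10 min in PBS with test compound and 125 nM forskolin. YFP fluorescence recorded 2 s baseline and 12 s after iodide addition (final 140 mM). Iodide influx rates fitted to concentration–response curves for EC50.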

[3] = Elevation of cytoplasmic calcium levels in Fischer rat thyroid cells at 10 uM after 5 mins by Fluo-4 based fluorescence assay; conditions: thyroid cell
Homo sapiens [4] = species: Homo sapiens; assay: Activation of calcium-activated chloride channel in human HT29 cells co-expressing YFP at 10 uM after 10 mins presence of iodide by fluorescence assay; assay type: cell-based
[5] = target: T1, Anoctamin-1 (Homo sapiens) (UniProt Q5XXA6); assay: Activation of human TMEM16A expressed in FRT cells co-expressing YFP assessed as increase in iodide influx at 10 uM measured after 10 mins by fluorescence assay; assay type: cell-based
T1 sequence (whole entry): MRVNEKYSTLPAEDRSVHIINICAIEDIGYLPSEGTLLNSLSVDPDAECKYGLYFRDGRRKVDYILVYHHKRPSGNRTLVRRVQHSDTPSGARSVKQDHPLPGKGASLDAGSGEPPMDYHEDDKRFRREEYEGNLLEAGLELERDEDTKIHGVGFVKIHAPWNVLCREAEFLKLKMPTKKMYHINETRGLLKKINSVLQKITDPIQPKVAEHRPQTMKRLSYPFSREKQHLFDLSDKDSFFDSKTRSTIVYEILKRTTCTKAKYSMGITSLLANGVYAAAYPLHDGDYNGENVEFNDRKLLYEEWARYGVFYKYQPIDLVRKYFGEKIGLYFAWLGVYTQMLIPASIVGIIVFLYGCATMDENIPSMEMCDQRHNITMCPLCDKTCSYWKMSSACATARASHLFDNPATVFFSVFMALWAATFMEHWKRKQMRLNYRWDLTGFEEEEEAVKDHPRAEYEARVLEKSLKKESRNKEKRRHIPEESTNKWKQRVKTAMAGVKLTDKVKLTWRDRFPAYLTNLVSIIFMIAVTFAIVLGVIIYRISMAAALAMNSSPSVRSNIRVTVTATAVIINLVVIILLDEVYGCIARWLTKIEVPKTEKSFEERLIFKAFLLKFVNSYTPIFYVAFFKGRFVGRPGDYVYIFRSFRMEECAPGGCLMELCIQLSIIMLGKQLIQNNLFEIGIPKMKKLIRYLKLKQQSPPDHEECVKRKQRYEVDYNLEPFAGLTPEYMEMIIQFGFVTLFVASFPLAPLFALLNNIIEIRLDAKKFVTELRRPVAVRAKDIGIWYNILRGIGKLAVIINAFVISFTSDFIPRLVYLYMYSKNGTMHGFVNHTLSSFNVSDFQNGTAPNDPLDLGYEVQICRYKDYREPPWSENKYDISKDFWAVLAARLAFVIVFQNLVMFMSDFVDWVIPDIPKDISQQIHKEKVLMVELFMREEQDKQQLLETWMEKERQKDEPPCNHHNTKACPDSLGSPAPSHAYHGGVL
Summary of the method: (§1)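 FRT cells coexpressing YFP and TMEM16A; continuous single-well YFP fluorescence for 2 s before and 12 s after addition of iodide solution (final 140 mM iodide). Activation read with iodide alone, inhibition with iodide plus ATP; compound at 10 μM. Iodide influx rate calculated from fluorescence quenching.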

[6] = target: T1, Anoctamin-1 (Homo sapiens); assay: Inhibition of human TMEM16A expressed in FRT cells co-expressing YFP assessed as decrease in iodide influx at 10 uM measured after 10 mins in presence of ATP by fluorescence assay; assay type: cell-based; summary of the method: as §1
Mus musculus [7] = assay: Suppression of constipation in po dosed loperamide-induced CD1 mouse acute constipation model assessed as normalization of stool water content administered 1 hr prior to loperamide addition measured after 3 hrs; assay type: functional
Summary of the method: (§2)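 CD1 mice, 8–10 weeks; compound or vehicle (saline, 5% DMSO, 10% Kolliphor HS 15) given orally at 0, 0.1, 0.3, 1, 3 or 10 mg/kg 1 h before loperamide 0.3 mg/kg ip. Stool collected 3 h in metabolic cages; weight, pellet count and water content (wet/dry weights). Mean ± SEM, 4 mice per group.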

Mus musculus [8] = assay: Suppression of constipation in po dosed loperamide-induced CD1 mouse acute constipation model assessed as normalization of pellet number administered 1 hr prior to loperamide addition measured after 3 hrs; assay type: functional; summary of the method: as §2
[9] = Effect on forskolin-stimulated cAMP levels in Fischer rat thyroid cells at 10 uM incubated for 10 mins by immunoassay; assay type: ADME, cell-based; conditions: thyroid cell
Summary of the method: (§3)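 FRT cells incubated 10 min with 10 μM compound, without or with 90 nM forskolin, then cellular cAMP measured. Positive controls: forskolin 100 nM and 20 μM, forskolin + IBMX (20 μM + 100 μM). Mean ± SEM, n = 4.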

Homo sapiens [10] = species: Homo sapiens; assay: Inhibition of calcium-activated chloride channel in human HT29 cells co-expressing YFP assessed as reduction in ATP-stimulated calcium levels at 10 uM preincubated for 10 mins followed by ATP addition in presence of iodide by fluorescence assay; assay type: cell-based
[11] = Effect on cAMP levels in Fischer rat thyroid cells at 10 uM incubated for 10 mins by immunoassay; assay type: ADME, cell-based; conditions: thyroid cell; summary of the method: as §3

| SMILES | EC50 ([2]; read-out: EC50) [µM] | also measured |
| --- | --- | --- |
| O=c1c(-c2cccc([N+](=O)[O-])c2)nc2ccccc2n1Cc1cccs1 | 0.01 | Activity [1]: Dose-dependent effect; EC50 [1]: 70 nM |
| Fc1ccc2nc3n(Cc4ccccc4)c4ccc(C(F)(F)F)cc4nc-3c2c1 | > 10 |  |
| O=c1c(-c2cccc([N+](=O)[O-])c2)nc2cc(Cl)c(Cl)cc2n1Cc1ccccc1 | > 10 |  |
| O=c1c(-c2cccc([N+](=O)[O-])c2)nc2ccccc2n1Cc1cccc2ccccc12 |  | EC50 [2]: Not Active |
| COC(=O)c1ccc([N+](=O)[O-])c(-c2nc3ccccc3n(Cc3ccccc3)c2=O)c1 | 9.9 |  |
| CC(=O)Nc1ccc([N+](=O)[O-])cc1-c1nc2cccc3c2n(c1=O)CCO3 | 0.82 |  |
| O=c1c(-c2cccc([N+](=O)[O-])c2)nc2ccccc2n1Cc1ccccc1 |  | Activity [3]: Non-Toxic; Activity [1]: Dose-dependent effect; Activity (Homo sapiens [4]): inactive; Activity [5]: inactive; inhibition [6]: inactive; ED50 (Mus musculus [7]): < 1 mg/kg; ED50 (Mus musculus [8]): < 1 mg/kg; Activity [9]: Non-Toxic; inhibition (Homo sapiens [10]): inactive; Activity [11]: Non-Toxic |
| O=C(O)c1ccc([N+](=O)[O-])c(-c2nc3ccccc3n(Cc3ccccc3)c2=O)c1 | > 10 |  |
| O=c1c(-c2cccc([N+](=O)[O-])c2)nc2cc(F)c(F)cc2n1Cc1ccccc1 | > 10 |  |
| O=c1c(-c2cccc([N+](=O)[O-])c2)nc2ccc(Br)cc2n1Cc1ccccc1 |  | EC50 [2]: Not Active |
| Nc1ccc(C(=O)O)cc1-c1nc2ccccc2n(Cc2ccccc2)c1=O | > 10 |  |
| Cn1c(=O)c(-c2cccc([N+](=O)[O-])c2)nc2ccccc21 | > 10 |  |
| Cc1cc2nc(-c3cccc([N+](=O)[O-])c3)c(=O)n(Cc3ccccc3)c2cc1C | > 10 |  |
| O=c1[nH]c2ccccc2nc1-c1cccc([N+](=O)[O-])c1 | > 10 |  |
| Nc1ccc([N+](=O)[O-])cc1-c1nc2cccc3c2n(c1=O)C(c1ccccc1)CO3 (centres undefined) | > 10 |  |
| Cc1cccc2nc(-c3cccc([N+](=O)[O-])c3)c(=O)n(Cc3ccccc3)c12 | > 10 |  |
| N#Cc1cccc(-c2nc3ccccc3n(Cc3ccccc3)c2=O)c1 | 1 |  |
| O=[N+]([O-])c1ccc2nc3n(Cc4ccccc4)c4ccc(C(F)(F)F)cc4nc-3c2c1 | > 10 |  |
